Hits are enriched below; roughly 0.4% of the tested compounds scored in any of these assays.
ERp5 block = blocks human ERp5 reductase activity on insulin; inhibition, % at 9.99 µM; actives 0.05% (n = 350,000); ERp5 insulin aggregation, absorbance 650 nm, 90 min; Q15084;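 active = mean replicate inhibition above about 25%, with every replicate also reaching it, limit read from the data, passing the limit was not always enough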
TbMetRS inhib = Trypanosoma brucei MetRS inhibition; purified T. brucei MetRS, ATP depletion, Kinase-Glo luminescence; inhibition, % at 11.9 µM; actives 0.4% (n = 360,000);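 active = inhibition above a per-plate cutoff of the control wells' mean inhibition plus 3 SD, cut at about 5.5% in these data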;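 also: 0% = DMSO wells median and 100% = median of wells with control inhibitor compound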
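Assay system: T. brucei methionyl-tRNA synthetase, purified | Medium: HEPES buffer with MgCl2, KCl, DTT, spermine, BSA, pyrophosphatase | Compound: 11.9 µM single point | Incubation: 15 min enzyme-compound preincubation, 2 h reaction, 10 min detection, 25 °C | Measured by: Kinase-Glo luciferase luminescence reporting remaining unconsumed ATP | Measure: % inhibition normalized to control-well medians | Replication: Singlicate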
PDI turbidity = PDI (human) enzyme inhibition | inhibition, % at 10 µM | actives 0.052% (n = 350,000) | P07237 | PDI insulin aggregation turbidity, A650, 90 min;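 active = mean inhibition across replicates of 30% or more, whatever share of single replicates reach that level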
Target sequence (P07237 whole entry, looked up): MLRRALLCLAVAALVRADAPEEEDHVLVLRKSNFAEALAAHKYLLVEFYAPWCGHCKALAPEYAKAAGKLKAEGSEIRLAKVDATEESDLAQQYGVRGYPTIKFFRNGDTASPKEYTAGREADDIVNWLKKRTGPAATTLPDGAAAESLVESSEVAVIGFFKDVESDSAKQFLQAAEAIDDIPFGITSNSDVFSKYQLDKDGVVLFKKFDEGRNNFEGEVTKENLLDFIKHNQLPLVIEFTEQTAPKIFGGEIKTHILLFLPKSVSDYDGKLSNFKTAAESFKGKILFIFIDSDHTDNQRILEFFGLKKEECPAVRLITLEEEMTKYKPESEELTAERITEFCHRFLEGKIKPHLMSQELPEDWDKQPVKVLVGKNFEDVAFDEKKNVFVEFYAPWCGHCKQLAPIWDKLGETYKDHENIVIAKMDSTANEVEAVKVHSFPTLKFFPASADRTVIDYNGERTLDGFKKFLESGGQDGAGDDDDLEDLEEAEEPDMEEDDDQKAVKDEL
Tb MetRS conf = confirmation of Trypanosoma brucei MetRS inhibitors; shares compounds with TbMetRS inhib; T. brucei MetRS enzyme, luminescence (ATP depletion); inhibition, % at 11.9 µM; actives 93% (n = 1,400); AID 624412; in the data active = inhibition above about 7%
Jurkat cytotox = kills Jurkat cells in T. brucei MetRS counterscreen | shares compounds with TbMetRS inhib | Jurkat cells viability, ATP luminescence | inhibition, % at 8.3 µM | actives 12% (n = 1,400); in the data active = inhibition above about 15%;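 also: 0% = vehicle and 100% = reference inhibitor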
Tb MetRS inh FP = orthogonal test for Trypanosoma brucei MetRS inhibitors; shares compounds with TbMetRS inhib; purified T. brucei MetRS, fluorescence polarization; inhibition, % at 11.9 µM; actives 44% (n = 1,400); AID 651607; in the data active = inhibition above about 17%;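 also: 0% = vehicle wells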
Active calls of the source: *; . = no result shown.

SMILES | ERp5 block | TbMetRS inhib | PDI turbidity | Tb MetRS conf | Jurkat cytotox | Tb MetRS inh FP
COc1ccc(-c2coc3c(C(=O)Nc4cccc(C(C)=O)c4)cccc23)c(C)c1 | 8 | 7.6* | 0 | 1 | 8 | 21*
Cc1ccc(OCCn2c(C)nc3ccccc32)cc1 | 6 | 0 | -2 | . | . | .
OC(CNc1ncnc2sccc12)c1ccccc1 (configuration not stated) | 4 | 0 | 9 | . | . | .
Cc1cccc(NC(=O)C(C)C(=O)c2ccccc2)c1 (configuration not stated) | -1 | 0 | 4 | . | . | .
O=C(NCc1nc2ccccc2[nH]1)C1=C[C@H](c2ccc3c(c2)OCO3)C[C@H](OCc2ccc(CO)cc2)O1 | 4 | 54* | 16 | 90* | -5 | 60*
Cc1ccc(NC(=O)C(C)c2cccc(C(=O)c3ccccc3)c2)cc1O (configuration not stated) | -1 | 84* | -12 | 99* | 33* | 78*
CCOC(=O)C(=NC1CCS(=O)(=O)C1)NNc1ccccc1Cl (configuration not stated) | -6 | 0 | 0 | . | . | .
CCC(=O)N1CC2(C1)[C@@H](c1ccc(-c3ccc(F)cc3)cc1)[C@H](CO)N2C(C)=O | 2 | . | . | . | . | .
CCCn1c(O)c(/C=C2\C=NN=C2c2ccccc2)sc1=S | . | 0 | -1 | . | . | .
Cc1ccc(SCCC(=O)N/N=C/c2cccnc2)cc1 | -4 | 11* | 0 | 32* | 11 | 21*
CN(CC(=O)Nc1cccc(F)c1)C(=O)c1cc(S(=O)(=O)N(C)C)ccc1N1CCCC1 | 1 | 10* | -5 | 27* | 3 | 10
O=C(CNS(=O)(=O)c1ccc([N+](=O)[O-])cc1)N/N=C/c1ccc(O)cc1O | 6 | 16* | -2 | 36* | 46* | 22*
COC(=O)C1=C(N)Oc2cc(C)n(CCc3ccccc3)c(=O)c2C1c1cccnc1 (configuration not stated) | . | 0 | -1 | . | . | .
C[C@@H]1CCCCO[C@H](CN(C)C(=O)Nc2ccc3c(c2)OCO3)[C@@H](C)CN([C@@H](C)CO)C(=O)c2cc(NS(=O)(=O)c3ccccc3)ccc2O1 | 5 | . | . | . | . | .
O=C(NC(=S)NNC(=O)c1cnccn1)c1ccc(Cl)cc1 | 2 | 5.9* | -2 | 2 | 6 | -5
CCOC(=O)C(=NC1CCS(=O)(=O)C1)NNc1ccc(Br)cc1 (configuration not stated) | 4 | 15* | -1 | 46* | -5 | 14
COc1ccc(NC(=O)Nc2ccccc2)cc1S(=O)(=O)N1CCCCC1 | 8 | 11* | 7 | 27* | 7 | 15
Cc1nn(C)c(C)c1S(=O)(=O)Nc1ccc2c(c1)OCO2 | . | -1 | 1 | . | . | .
O=C(NNC(=O)c1cc2ccccc2[nH]1)OCc1ccccc1 | -3 | 13* | 0 | 46* | -12 | 19*
O=C1NC[C@H](Cc2ccccc2)N(C[C@@H]2CCCN2C[C@H](Cc2ccc(O)cc2)N2C[C@H](Cc3ccc(O)cc3)N(CCc3ccccc3)C(=O)C2=O)C1=O | -4 | 0 | . | . | . | .
Cc1nnc(Nc2ccc(O)cc2)[nH]c1=O | 4 | 1 | -5 | . | . | .
C=C[C@@H](C)[C@@H](OC(=O)Nc1ccc(OC)cc1)c1ccc(OCCO)cc1 | -10 | . | . | . | . | .
C[C@H]1CCCCO[C@H](CN(C)Cc2ccccc2)[C@@H](C)CN([C@@H](C)CO)C(=O)c2cc(NC(=O)Nc3ccc(C(F)(F)F)cc3)ccc2O1 | -4 | . | . | . | . | .
CO[C@@H]1CN(C)C(=O)c2cc(NC(=O)C3CC3)ccc2OC[C@@H](C)N(C)C[C@H]1C | -8 | . | . | . | . | .
O=C(NC1CCCCC1)N1CCC(c2nc3ccccc3[nH]2)CC1 | -9 | 1 | -3 | . | . | .
SMILES | ERp5 block | TbMetRS inhib | PDI turbidity | Tb MetRS conf | Jurkat cytotox | Tb MetRS inh FP
C[C@@H]1CCCCO[C@H](CN(C)S(=O)(=O)c2ccccc2)[C@H](C)CN([C@@H](C)CO)C(=O)c2cc(NC(=O)c3ccncc3)ccc2O1 | -1 | . | . | . | . | .
O=C(O)CCCCCn1c(O)c(C=C2N=c3ccccc3=N2)sc1=S | 11 | 8.8* | -3 | 25* | -4 | 12
Cc1c(/C=N/Nc2nc3ccccc3[nH]2)c2ccccc2n1C | . | 5 | 6 | . | . | .
O=C1/C(=C/c2c[nH]c3ccccc23)CCC/C1=C\c1c[nH]c2ccccc12 | . | 6.2* | -2 | 7.5* | 18* | 18*
Cc1[nH]c2ccccc2c1C(=O)C(=O)N1CCCc2ccccc21 | -1 | 2 | -2 | . | . | .
O=C(c1ccccn1)N1CC2(C1)[C@@H](c1ccccc1)[C@@H](CO)N2C(=O)CC1CC1 | 6 | . | . | . | . | .
CCN(CC(=O)Nc1c(F)cccc1F)C(=O)c1cc(S(=O)(=O)N(C)C)ccc1N1CCCC1 | 7 | 0 | 2 | . | . | .
Nc1nnc(CC(=O)N/N=C/c2ccc(-c3ccc(F)cc3)o2)s1 | 2 | 6.4* | 2 | 2 | 6 | 1
NC(=O)CSc1nnc(Cc2csc(Nc3ccccc3)n2)n1Cc1ccccc1 | 5 | 9.0* | 8 | 16* | 2 | 1
C[C@@H]1CCCCO[C@@H](CN(C)S(=O)(=O)c2cccs2)[C@H](C)CN([C@H](C)CO)C(=O)c2cc(NS(=O)(=O)c3cccs3)ccc2O1 | 3 | . | . | . | . | .
Nc1ncnc2nc(SCCOc3ccc(Cl)cc3)[nH]c12 | 8 | 5.7* | 7 | 14* | -12 | 2
COCC(=O)N(C)C[C@H]1Oc2cc(C#CC(C)(C)O)ccc2S(=O)(=O)N([C@H](C)CO)C[C@@H]1C | 7 | . | . | . | . | .
CCc1cccc(NC(=O)Cn2c(=O)oc3cc(S(=O)(=O)N4CCOCC4)ccc32)c1 | 3 | 7.0* | -6 | 12* | 0 | 3
COc1ccc(S(=O)(=O)Nc2ccc3c(c2)C(=O)N([C@@H](C)CO)C[C@@H](C)[C@H](CN(C)C(=O)Cc2ccccc2)OCCCC[C@H](C)O3)cc1 | -3 | . | . | . | . | .
C[C@@H]1CN([C@@H](C)CO)C(=O)c2cc(-c3ccccc3F)cnc2O[C@H]1CN(C)C(=O)C1CCC1 | 7 | . | . | . | . | .
O=C(NCCc1ccc(Cl)cc1)Nc1ccc(Cl)cc1 | -5 | 71* | -1 | 69* | 4 | 55*
Cc1cccc(NC(=O)CCC(=O)N/N=C/c2ccc(O)cc2O)c1 | 2 | 54* | 2 | 81* | 0 | 46*
NS(=O)(=O)c1cccc(NC(=O)Cc2ccc(Cl)c(Cl)c2)c1 | -8 | 12* | -1 | 19* | 6 | 12
COC(=O)[C@H](Cc1c[nH]c2ccccc12)NC(=O)NCc1ccc(OC)c(OC)c1 | 5 | 0 | 1 | . | . | .
C[C@H](CO)N1C[C@H](C)[C@@H](CN(C)S(C)(=O)=O)Oc2ccc(NC(=O)CCCCCC(=O)Nc3ccccc3N)cc2C1=O | -1 | . | . | . | . | .
Cc1ccc(NC(=O)Cn2c(CCC(=O)O)ccc2-c2ccc(Cl)cc2)cc1 | -2 | 10* | 3 | 34* | -6 | 17*
CCC(=O)N1CC(=O)N2[C@H](CO)[C@H](c3ccc(C#Cc4cccc(OC)c4)cc3)[C@@H]2C1 | -3 | . | . | . | . | .
C[C@H](CO)N1C[C@H](C)[C@@H](CN(C)Cc2ccncc2)Oc2c(NC(=O)c3cnccn3)cccc2C1=O | 2 | . | . | . | . | .
COc1nc(C)nc(C)c1Oc1ccc(Cl)cc1Cl | 3 | 3 | 2 | . | . | .
Cc1noc(C)c1NC(=O)N(C)C[C@@H]1Oc2ccc(NC(=O)Nc3ccccc3)cc2CC(=O)N([C@H](C)CO)C[C@@H]1C | 3 | . | . | . | . | .

Bioassay records as filed in PubChem BioAssay.
